The list is not random: actives were taken first. Their share in the collection is about 1%.
ERp5 inh: inhibitors of ERp5-driven insulin aggregation, primary screen, biochemical, turbidity, absorbance 650 nm, single point; 90 min; inhibition, % at 9.99 µM; 350,000 tested, 0.05% active;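 active = mean replicate inhibition above about 25%, with every replicate also reaching it, limit read from the data, passing the limit was not always enough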
CAL PDZ FP-1: CAL PDZ peptide-binding inhibitors, primary screen, biochemical, fluorescence polarization, Cer-tagged CAL PDZ, HTS | purified CAL PDZ, TMR-peptide fluorescence polarization, 1 h | inhibition, % at 20 µM | 330,000 tested, 0.02% active | AID 504414, 2011;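 active = highest replicate inhibition of at least 40%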
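Read-out basis: mP drop reported as inhibition | Assay system: Tagged CAL PDZ protein CerCALP, purified | Benchmarks: Unlabelled peptide for full inhibition, DMSO wells as neutral | Schedule: 1 h incubation at room temperature before polarization reading | Buffer or medium: Sodium phosphate/NaCl buffer pH 7.4 with TCEP, IgG, Thesit | Doses: Single point, 20 µM | Measured by: Fluorescence polarization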
RAD52 inh: RAD52 DNA annealing inhibitors, primary screen, biochemical, FRET, single point, set 2; recombinant RAD52 DNA annealing, FRET fluorescence; inhibition, % at 18.7 µM; 360,000 tested, 0.46% active; AID 651710, 2012; DNA repair protein RAD52 homolog (Homo sapiens), P43351;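 active = every replicate showing at least 50% inhibition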
RAD54 branch: inhibitors of human RAD54 branch migration, primary screen, biochemical, fluorescence, single point | DNA repair and recombination protein RAD54-like (Homo sapiens), Q92698 | RAD54 Holliday junction branch migration, FAM/BHQ fluorescence | inhibition, % at 10.4 µM | 360,000 tested, 0.14% active;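 active = mean normalized replicate activity at least 40 and at least half of replicates scoring 40 or more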;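 also: inhibitors cause a drop in the FAM fluorescence signal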
Target sequence (Q92698 whole entry, looked up): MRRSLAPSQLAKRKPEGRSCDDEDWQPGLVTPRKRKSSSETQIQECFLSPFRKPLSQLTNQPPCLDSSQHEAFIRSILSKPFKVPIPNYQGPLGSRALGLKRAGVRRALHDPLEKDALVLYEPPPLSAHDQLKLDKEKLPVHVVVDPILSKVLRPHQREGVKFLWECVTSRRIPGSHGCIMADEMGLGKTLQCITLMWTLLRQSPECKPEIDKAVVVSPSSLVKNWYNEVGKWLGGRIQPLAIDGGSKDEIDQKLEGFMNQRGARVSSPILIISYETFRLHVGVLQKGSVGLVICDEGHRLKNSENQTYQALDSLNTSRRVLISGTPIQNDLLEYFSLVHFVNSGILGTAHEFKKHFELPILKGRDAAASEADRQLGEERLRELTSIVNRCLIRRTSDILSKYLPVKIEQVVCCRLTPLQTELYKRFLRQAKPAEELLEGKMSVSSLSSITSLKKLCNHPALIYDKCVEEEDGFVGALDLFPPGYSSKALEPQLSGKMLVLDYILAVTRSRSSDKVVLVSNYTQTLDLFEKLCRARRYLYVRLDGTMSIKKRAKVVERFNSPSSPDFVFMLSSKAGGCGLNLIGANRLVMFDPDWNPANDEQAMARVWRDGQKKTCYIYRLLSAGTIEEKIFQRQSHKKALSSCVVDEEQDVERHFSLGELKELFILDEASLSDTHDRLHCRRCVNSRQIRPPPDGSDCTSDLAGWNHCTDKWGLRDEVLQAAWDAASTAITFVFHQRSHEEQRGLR
PDI inh: inhibitors of human PDI, primary screen, biochemical, turbidity, single point, plate reader; Protein disulfide-isomerase (Homo sapiens), P07237; PDI insulin aggregation turbidity, A650, 90 min; inhibition, % at 10 µM; 350,000 tested, 0.052% active; AID 588391, 2011;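 active = mean inhibition across replicates of 30% or more, whatever share of single replicates reach that level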
CAL PDZ FP-2: untagged CAL PDZ binding inhibitors, primary screen, biochemical, fluorescence polarization, HTS | AID 602252, 2012 | purified CAL PDZ, TMR-peptide fluorescence polarization, 1 h | inhibition, % at 24.9 µM | 300,000 tested, 0.92% active | Golgi-associated PDZ and coiled-coil motif-containing protein (Homo sapiens), Q9HD26;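 active = mean inhibition of at least 30% with at least half of replicates also reaching 30%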
Numbers stand for hits; – = inactive; · = no result shown; + = active, no number; ! = repeats disagree.

SMILES	ERp5 inh	CAL PDZ FP-1	RAD52 inh	RAD54 branch	PDI inh	CAL PDZ FP-2
O=C(NCCN1CCN(C(=O)c2cccc(Br)c2)CC1)C(=O)NCc1ccccc1	–	–	–	–	–	–
C=CCOc1ccc(/C(O)=C2/C(=O)C(=O)N(CCCN3CCOCC3)C2c2ccc(OC)cc2)cc1 (centres undefined)	·	·	·	–	–	39.9
O=c1[nH]c(CCl)nc2cc(-c3ccc(F)cc3)sc12	–	–	–	–	43	–
CCSc1ccc(C(=O)Nc2cccc(C)n2)cc1[N+](=O)[O-]	·	–	·	·	–	–
O=C(CSc1nc2c(sc3ccccc32)c(=O)n1Cc1ccccc1)NCC1CCCO1 (centres undefined)	·	89.0	·	·	–	–
Cn1c(=O)c2nc(-c3ccccc3)c(-c3ccccc3)nc2n(C)c1=O	–	–	–	·	–	66
COC(=O)c1c(C)nc2nonc2c1N	–	–	–	·	–	172.5
C[C@@H]1CN([C@H](C)CO)C(=O)c2cc(NS(=O)(=O)c3ccccc3)ccc2O[C@@H](C)CCCCO[C@@H]1CN(C)S(=O)(=O)c1ccc(F)cc1	–	·	–	–	·	·
O=C(C[C@@H]1C[C@H]2c3cc(NC(=O)c4cccnc4)ccc3O[C@H]2[C@H](CO)O1)NCc1ccccn1	–	·	–	–	·	·
CCOc1ccccc1N=Nc1c(C)[nH]n(C(N)=S)c1=O	–	·	–	–	–	37
COc1ccc(S(=O)(=O)N(C)C[C@@H]2Oc3ccc(NC(=O)C4CC4)cc3C(=O)N([C@H](C)CO)C[C@H]2C)cc1	–	·	–	–	·	·
CC(=O)N1CC(=O)N2[C@H](CO)[C@H](c3ccc(C#Cc4cccnc4)cc3)[C@@H]2C1	–	·	–	·	·	·
CCC(=O)N1[C@@H]2Cn3c(ccc(-c4ccccc4)c3=O)[C@H]1[C@@H](C(=O)N1CCCCC1)[C@@H]2CO	–	·	–	–	·	·
COCCCn1c(SC(C)C(=O)Nc2c(C)n(C)n(-c3ccccc3)c2=O)n[nH]c1=O (centres undefined)	–	–	–	·	–	43
Cc1ccccc1NC(=O)Cc1ccccc1	·	–	·	–	–	70
CCCNC(=O)[C@H]1[C@H](CO)[C@H]2Cn3c(ccc(C4=CCCCC4)c3=O)[C@@H]1N2CCC	–	·	–	–	·	·
Cc1cnc(NC(=O)c2ccc3c(c2)C(=O)N(Cc2ccco2)C3=O)s1	·	–	·	–	–	–
Cc1ccccc1NC(=O)CCCn1nc(C)c2c(C)n(-c3ccccc3)nc2c1=O	–	–	–	–	–	30
CC(=O)Nc1ccc(NC(=O)C(C)N(C)CC(=O)Nc2ccccc2Br)cc1 (centres undefined)	–	–	–	–	–	33
O=C(N[C@@H](Cc1c[nH]c2ccccc12)C(=O)O)C1CCN(S(=O)(=O)c2cccs2)CC1	–	·	–	–	–	71
N#Cc1ccc(NC(=S)NCCN2CCOCC2)cc1	–	–	–	–	–	91.2
O=C(C[C@@H]1C=C[C@H](NC(=O)Nc2ccc3c(c2)OCO3)[C@@H](CO)O1)NCc1ccc(Cl)cc1	–	·	–	–	·	·
C#CCOCCOCCOCCNc1nc(N2CCN(C(=O)C([C@@H](C)O)n3cc([C@@H](N)CCCCN)nn3)CC2)nc(N2CCN(C(=O)[C@H](CCC(=O)O)n3cc([C@@H](N)[C@H](C)CC)nn3)CC2)n1 (some centres undefined)	–	–	–	–	–	–
O=C(O)c1ccccc1NS(=O)(=O)c1cccc(-n2sc3ccccc3c2=O)c1	–	–	–	–	–	34
O=C(/C=C/c1ccccc1Cl)N(Cc1ccc(Cl)cc1)C1CCS(=O)(=O)C1 (centres undefined)	·	–	·	·	–	71
SMILES	ERp5 inh	CAL PDZ FP-1	RAD52 inh	RAD54 branch	PDI inh	CAL PDZ FP-2
COc1cc(NCc2ccccc2)c2ncn(C(C)C)c2c1	–	–	–	–	–	–
CO[C@H]1CN(C)C(=O)c2ccc(NC(C)=O)cc2OC[C@H](C)N(C(=O)c2ccc(F)cc2)C[C@@H]1C	·	·	–	·	·	·
Cc1cc(C)c(OCC(=O)Nc2ccc3c(c2)OCO3)cc1C	·	–	·	–	–	+
Cc1cccc(CC(=O)NCC(=O)NCc2cc(=O)n(C)c(=O)n2C)c1	–	–	–	–	–	62
C[C@@H]1CN([C@H](C)CO)C(=O)c2cccc(NS(=O)(=O)c3ccccc3)c2O[C@H]1CN(C)Cc1ccc(Oc2ccccc2)cc1	–	·	–	–	·	·
CC(=O)N1c2ccc(S(=O)(=O)N3CCC(C(=O)Nc4ccccn4)CC3)cc2CC1C (centres undefined)	–	–	–	–	–	–
O=C(Nc1ccccc1N1CCCC1)c1cccc(-c2cc3ccccc3oc2=O)c1	·	–	·	–	–	–
Cc1nc2nc(C)n(CCN3CCOCC3)c(=O)c2c(-c2cccc([N+](=O)[O-])c2)c1C(=O)CCCCCCCCCCN1CCC(c2ccccc2)(c2ccccc2)CC1	–	–	97	·	–	–
CC[C@]12c3[nH]c4cc(-c5ccco5)ccc4c3CCN1C(=O)[C@@H](CC(=O)NCc1ccc(OC)c(OC)c1)C[C@@H]2C(=O)N1CCN(C(=O)c2ccco2)CC1	–	–	–	–	38	–
CN(C)CC#Cc1ccc([C@@H]2[C@H]3CN(C(=O)Nc4ccccc4F)CCCCN3[C@H]2CO)cc1	–	·	–	–	·	·
Cc1ccc(-c2ccc(C3[C@@H]4CN(S(=O)(=O)c5cccc(C)c5)C[C@H]3N4)cc2)cc1 (some centres undefined)	–	·	98	·	·	·
O=c1[nH]c(=O)n(C2CCCCCC2)c(O)c1C=NCc1ccc(F)cc1	·	–	·	–	–	34.0
O=C(Nc1ccc(F)cc1)Nc1ccc(Cl)cn1	·	–	·	–	–	·
Cc1oc(-c2ccccc2)nc1C(=O)OCC(=O)NC(=O)NCC(C)C	·	–	·	–	–	37
Cc1noc(C)c1S(=O)(=O)Nc1ccc2c(c1)CC(=O)N([C@@H](C)CO)C[C@@H](C)[C@@H](CN(C)C(=O)NC(C)C)O2	–	·	–	–	·	·
COc1cc(C(=O)Nc2ccc(S(=O)(=O)Nc3nccc(C)n3)cc2)cc(OC)c1OC	·	–	·	–	–	–
C[C@H](CO)N1C[C@H](C)[C@@H](CN(C)C)Oc2ccc(NC(=O)CCC(F)(F)F)cc2CC1=O	–	·	–	–	·	·

Bioassay records deposited in PubChem by Broad Institute.
